Results from PMC5421626 (Japanese Journal of Clinical Oncology, 2017).
Where two headings read alike, the source gives them in different places. Where a SMILES comes first, the peptide text is derived from it. [ ]: non-standard residue; d: D form. The star is where a group is joined. dPhe(4-NHCONH2) = NC(=O)Nc1ccc(C[C@@H](N)C(=O)O)cc1; Dihydroorotyl(S) = O=C1C[C@@H](C(=O)*)NC(=O)N1; dPhe(4-Cl) = N[C@H](Cc1ccc(Cl)cc1)C(=O)O; Phe(4-NH2) = Nc1ccc(C[C@H](N)C(=O)O)cc1; d2Nal = N[C@H](Cc1ccc2ccccc2c1)C(=O)O; Lys(iPr) = CC(C)NCCCC[C@H](N)C(=O)O; d3Pal = N[C@H](Cc1cccnc1)C(=O)O

Columns and labels:
[1] = system: serum prostate-specific antigen (PSA); assay: Serum PSA response and PSA failure, Phase II 3-month degarelix study; format: in vivo, human (Japanese patients with prostate cancer); settings: FAS; for median percent change in serum PSA level from baseline to Day 364: range −99.9%
Method in brief: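 Randomised 1:1 by minimisation, patients got a subcutaneous 240 mg initial dose, then from Day 28 360 or 480 mg (60 mg/ml) every 84 days for four doses. In the full analysis set, percent change in serum PSA from baseline was calculated at Days 28 and 364. PSA failure (relapse) over Days 0–364 was given as a proportion with two-sided 95% CI, and cumulative incidence by Kaplan–Meier.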

serum testosterone [2] = settings: Study CS18, 3-month regimen, cited from earlier work
serum testosterone [3] = settings: Study CL-0003, 1-month regimen, cited from earlier work
serum PSA = settings: Study CL-0003, 1-month regimen, cited from earlier work
[4] = Plasma pharmacokinetics of degarelix; format: in vivo, human (Japanese patients with prostate cancer); settings: for GMR (95% CI) of Ctrough values between Days 28 and 364: human plasma, LC-MS/MS, geometric mean ratio, PKAS; for Cmax / Tmax: male, human, plasma, sc
Method in brief: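 Patients got a subcutaneous 240 mg (40 mg/ml) initial dose, then 360 or 480 mg (60 mg/ml) every 84 days from Day 28, for four doses. Plasma was sampled every 28 days and assayed by validated LC-MS/MS (LOQ 0.5 ng/ml). Ctrough was taken on Days 28, 112, 196, 280 and 364, and GMRs with 95% CIs were compared. In a subset, samples 3 and 7 days after Day 28 gave Cmax and Tmax. Analysis set: PKAS.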

Safety assessment = format: in vivo, human (Japanese patients with prostate cancer); settings: for incidence of serious AEs / incidence of ADRs / overall incidence of AEs: SAF
Method in brief: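 The safety set covered all dosed patients, given a subcutaneous 240 mg initial dose, then 360 or 480 mg maintenance every 84 days for 12 months. Recorded were AEs, serious AEs and ADRs (including injection-site reactions), with AEs graded by NCI-CTCAE v4.0, plus biochemistry, hematology, urinalysis, vital signs and 12-lead ECG. Frequencies were tabulated by MedDRA System Organ Class and Preferred Term.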

serum testosterone [5] = assay: Serum testosterone suppression; format: in vivo, human (Japanese patients with prostate cancer); settings: completers–FAS

With `CC(=O)N[C@H](Cc1ccc2ccccc2c1)C(=O)N[C@H](Cc1ccc(Cl)cc1)C(=O)N[C@H](Cc1cccnc1)C(=O)N[C@@H](CO)C(=O)N[C@@H](Cc1ccc(NC(=O)[C@@H]2CC(=O)NC(=O)N2)cc1)C(=O)N[C@H](Cc1ccc(NC(N)=O)cc1)C(=O)N[C@@H](CC(C)C)C(=O)N[C@@H](CCCCNC(C)C)C(=O)N1CCC[C@H]1C(=O)N[C@H](C)C(N)=O` [degarelix] (Ac-[d2Nal][dPhe(4-Cl)][d3Pal]S[Phe(4-NH2)](Dihydroorotyl(S))[dPhe(4-NHCONH2)]L[Lys(iPr)]P[dA]-NH2) the “median percent change in serum PSA level from baseline to Day 28” value ([1]; 360 mg group (after 240 mg initial dose)) was −70.4%, the “proportion of patients with PSA failure (serum PSA relapse) from baseline to Day 364” value ([1]; 360 mg group) was 2.7% and the “median percent change in serum PSA level from baseline to Day 364” value ([1]; 360 mg group, −51.3%) was −95.05%. For the same molecule, the “median percent change in serum PSA level from baseline to Day 28” value ([1]; 480 mg group (after 240 mg initial dose)) was −79.9%, the “proportion of patients with PSA failure (serum PSA relapse) from baseline to Day 364” value ([1]; 480 mg group) was 1.3% and the “median percent change in serum PSA level from baseline to Day 364” value ([1]; 480 mg group, −44.0%) was −96.43%. For the same molecule, the “cumulative probability of serum testosterone ≤0.5 ng/ml” value (shortened to “cumulative probability”) (serum testosterone [2]; 360 mg group) was 89.0%, the “cumulative probability” value (serum testosterone [2]; 480 mg group) was 93.3% and the “cumulative probability” value (serum testosterone [3]; 80 mg maintenance-dose group) was 94.5%. For the same molecule, the “cumulative probability” value (serum testosterone [3]; 160 mg maintenance-dose group) was 95.2%, the “percent change in PSA at Day 28” value (serum PSA; 80 mg maintenance-dose group) was “–80.14%” and the “percent change in PSA at Day 28” value (serum PSA; 160 mg maintenance-dose group) was “–79.52%”. For the same molecule, the “GMR (95% CI) of Ctrough values between Days 28 and 364” value ([4]; 360 mg group) was 1.258 (1.114–1.421), the “GMR (95% CI) of Ctrough values between Days 28 and 364” value ([4]; 480 mg group) was 1.752 (1.589–1.932) and the “steady state of plasma concentration” value ([4]; both dose groups (360 and 480 mg every 84 days)) was “did not achieve steady state by Day 364”. It also gave a Cmax ([4]; 360 mg) of 74.7 ± 30 ng/mL, a Tmax ([4]; 360 mg) of 71.3 h and a Cmax ([4]; 480 mg) of 98.5 ± 31.7 ng/mL. For the same molecule, the Tmax ([4]; 480 mg) was 70.8 h, the “patients with AEs related to injection site reactions” value (Safety assessment; 360 mg group) was 50.0% and the “incidence of serious AEs” value (Safety assessment; 360 mg group, 13/76) was 17.1%. For the same molecule, the “incidence of ADRs” value (Safety assessment; 360 mg group, 68/76) was 89.5%, the “overall incidence of AEs” value (Safety assessment; 360 mg group, 72/76) was 94.7% and the “deaths (patients)” value (Safety assessment; 360 mg group, suicide after initial dose, before maintenance dose) was “One”. The “patients with AEs related to injection site reactions” value (Safety assessment; 480 mg group) was 60.5%, the “patients with marked increase (≥480 ms) in QTcF on Day 364” value (Safety assessment; 480 mg group, 12-lead electrocardiogram) was “one” and the “incidence of serious AEs” value (Safety assessment; 480 mg group, 7/76) was 9.2%. The “incidence of ADRs” value (Safety assessment; 480 mg group, 71/76) was 93.4%, the “overall incidence of AEs” value (Safety assessment; 480 mg group, 73/76) was 96.1% and the “patients who discontinued the treatment because of injection site reactions” value (Safety assessment; both groups) was “no patient”. The “severity of injection site reactions” value (Safety assessment; both groups, NCI-CTCAE v4.0) was “mild or moderate (Grade 1 or 2)”, the “proportion of patients with a serum testosterone level ≤0.5 ng/ml from Days 28 to 364” value (serum testosterone [5]; 360 mg group, 95% CI 76.85–94.45%) was 87.50% and the “proportion of patients with a serum testosterone level ≤0.5 ng/ml from Days 28 to 364” value (serum testosterone [5]; 480 mg group, 95% CI 89.92–99.65%) was 97.10%.
